Data published in PMC11047177 (ESMO Open, 2024).
“Also recorded” adds a separate entry of the source.

Tests used:
[1] = Phase I study NCT03854227: DLTs and adverse events; assay type: in vivo, human
Procedure, shortened: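 Open-label, multicentre first-in-human trial in adults (ECOG 0–1) with advanced or metastatic tumours. Oral test compound, q.d. or b.i.d., on an empty stomach in continuous 28-day cycles. Part 1 started at 0.5 mg q.d., with escalation guided by a two-parameter Bayesian logistic regression model on cycle 1 DLTs. Part 2 ran at 6 mg q.d. AEs were graded by CTCAE 5.0 and summarised descriptively by dose level.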

[2] = tested on: non-small-cell lung cancer (NSCLC) cells; settings: in vitro; cited from earlier work

Question: Which results are given for Cc1ncnc2c1ccn2[C@@H]1C[C@H](Oc2cc(C(F)F)c(F)c3c2CNCC3)[C@@H](O)[C@H]1O [PF-06939999]?
Answer: TRAE dysgeusia, any grade ([1]; part 1 + part 2, N=54): 22%; TRAE fatigue, any grade ([1]; part 1 + part 2, N=54): 28%; TRAE nausea, any grade ([1]; part 1 + part 2, N=54): 32%; TRAE thrombocytopenia, any grade ([1]; part 1 + part 2, N=54): 41%; DLT ([1]; part 1, 0.5 mg b.i.d., N=1): 0 n (%); Grade ≥3 TRAE Anemia ([1]; part 1, 0.5 mg b.i.d., N=1): 0 n (%); Grade ≥3 TRAE Fatigue ([1]; part 1, 0.5 mg b.i.d., N=1): 0 n (%); Grade ≥3 TRAE Lymphocyte count decreased ([1]; part 1, 0.5 mg b.i.d., N=1): 0 n (%); Grade ≥3 TRAE Muscular weakness ([1]; part 1, 0.5 mg b.i.d., N=1): 0 n (%); Grade ≥3 TRAE Neutropenia ([1]; part 1, 0.5 mg b.i.d., N=1): 0 n (%); Grade ≥3 TRAE Thrombocytopenia ([1]; part 1, 0.5 mg b.i.d., N=1): 0 n (%); DLT ([1]; part 1, 0.5 mg q.d., N=1): 0 n (%); Grade ≥3 TRAE Anemia ([1]; part 1, 0.5 mg q.d., N=1): 0 n (%); Grade ≥3 TRAE Fatigue ([1]; part 1, 0.5 mg q.d., N=1): 0 n (%); Grade ≥3 TRAE Lymphocyte count decreased ([1]; part 1, 0.5 mg q.d., N=1): 0 n (%); Grade ≥3 TRAE Muscular weakness ([1]; part 1, 0.5 mg q.d., N=1): 0 n (%); Grade ≥3 TRAE Neutropenia ([1]; part 1, 0.5 mg q.d., N=1): 0 n (%); Grade ≥3 TRAE Thrombocytopenia ([1]; part 1, 0.5 mg q.d., N=1): 0 n (%); DLT ([1]; part 1, 1 mg b.i.d., N=2): 0 n (%); Grade ≥3 TRAE Anemia ([1]; part 1, 1 mg b.i.d., N=2): 1 (50) n (%); Grade ≥3 TRAE Fatigue ([1]; part 1, 1 mg b.i.d., N=2): 0 n (%); Grade ≥3 TRAE Lymphocyte count decreased ([1]; part 1, 1 mg b.i.d., N=2): 0 n (%); Grade ≥3 TRAE Muscular weakness ([1]; part 1, 1 mg b.i.d., N=2): 0 n (%); Grade ≥3 TRAE Neutropenia ([1]; part 1, 1 mg b.i.d., N=2): 0 n (%); Grade ≥3 TRAE Thrombocytopenia ([1]; part 1, 1 mg b.i.d., N=2): 0 n (%); DLT ([1]; part 1, 2 mg b.i.d., N=2): 0 n (%); Grade ≥3 TRAE Anemia ([1]; part 1, 2 mg b.i.d., N=3): 0 n (%); Grade ≥3 TRAE Fatigue ([1]; part 1, 2 mg b.i.d., N=3): 0 n (%); Grade ≥3 TRAE Lymphocyte count decreased ([1]; part 1, 2 mg b.i.d., N=3): 0 n (%); Grade ≥3 TRAE Muscular weakness ([1]; part 1, 2 mg b.i.d., N=3): 0 n (%); Grade ≥3 TRAE Neutropenia ([1]; part 1, 2 mg b.i.d., N=3): 0 n (%); Grade ≥3 TRAE Thrombocytopenia ([1]; part 1, 2 mg b.i.d., N=3): 1 (33) n (%); DLT ([1]; part 1, 4 mg b.i.d., N=3): 0 n (%); Grade ≥3 TRAE Anemia ([1]; part 1, 4 mg b.i.d., N=3): 1 (33) n (%); Grade ≥3 TRAE Fatigue ([1]; part 1, 4 mg b.i.d., N=3): 1 (33) n (%); Grade ≥3 TRAE Lymphocyte count decreased ([1]; part 1, 4 mg b.i.d., N=3): 0 n (%); Grade ≥3 TRAE Muscular weakness ([1]; part 1, 4 mg b.i.d., N=3): 0 n (%); Grade ≥3 TRAE Neutropenia ([1]; part 1, 4 mg b.i.d., N=3): 0 n (%); Grade ≥3 TRAE Thrombocytopenia ([1]; part 1, 4 mg b.i.d., N=3): 1 (33) n (%); DLT ([1]; part 1, 4 mg q.d., N=4): 0 n (%); Grade ≥3 TRAE Anemia ([1]; part 1, 4 mg q.d., N=5): 2 (40) n (%); Grade ≥3 TRAE Fatigue ([1]; part 1, 4 mg q.d., N=5): 0 n (%); Grade ≥3 TRAE Lymphocyte count decreased ([1]; part 1, 4 mg q.d., N=5): 0 n (%); Grade ≥3 TRAE Muscular weakness ([1]; part 1, 4 mg q.d., N=5): 1 (20) n (%); Grade ≥3 TRAE Neutropenia ([1]; part 1, 4 mg q.d., N=5): 0 n (%); Grade ≥3 TRAE Thrombocytopenia ([1]; part 1, 4 mg q.d., N=5): 0 n (%); DLT thrombocytopenia, number of patients ([1]; part 1, 6 mg b.i.d.): 2 n; DLT ([1]; part 1, 6 mg b.i.d., N=2): 2 (100) n (%); Grade ≥3 TRAE Anemia ([1]; part 1, 6 mg b.i.d., N=4): 1 (25) n (%); Grade ≥3 TRAE Fatigue ([1]; part 1, 6 mg b.i.d., N=4): 0 n (%); Grade ≥3 TRAE Lymphocyte count decreased ([1]; part 1, 6 mg b.i.d., N=4): 0 n (%); Grade ≥3 TRAE Muscular weakness ([1]; part 1, 6 mg b.i.d., N=4): 0 n (%); Grade ≥3 TRAE Neutropenia ([1]; part 1, 6 mg b.i.d., N=4): 0 n (%); Grade ≥3 TRAE Thrombocytopenia ([1]; part 1, 6 mg b.i.d., N=4): 2 (50) n (%); DLT (grade 3) neutropenia, number of patients ([1]; part 1, 6 mg q.d.): 1 n; DLT ([1]; part 1, 6 mg q.d., N=6): 1 (17) n (%); Grade ≥3 TRAE Anemia ([1]; part 1, 6 mg q.d., N=6): 2 (33) n (%); Grade ≥3 TRAE Fatigue ([1]; part 1, 6 mg q.d., N=6): 1 (17) n (%); Grade ≥3 TRAE Lymphocyte count decreased ([1]; part 1, 6 mg q.d., N=6): 0 n (%); Grade ≥3 TRAE Muscular weakness ([1]; part 1, 6 mg q.d., N=6): 0 n (%); Grade ≥3 TRAE Neutropenia ([1]; part 1, 6 mg q.d., N=6): 1 (17) n (%); Grade ≥3 TRAE Thrombocytopenia ([1]; part 1, 6 mg q.d., N=6): 0 n (%); DLT (grade 3) anemia, number of patients ([1]; part 1, 8 mg q.d.): 1 n; DLT ([1]; part 1, 8 mg q.d., N=3): 1 (33) n (%); Grade ≥3 TRAE Anemia ([1]; part 1, 8 mg q.d., N=3): 1 (33) n (%); Grade ≥3 TRAE Fatigue ([1]; part 1, 8 mg q.d., N=3): 0 n (%); Grade ≥3 TRAE Lymphocyte count decreased ([1]; part 1, 8 mg q.d., N=3): 1 (33) n (%); Grade ≥3 TRAE Muscular weakness ([1]; part 1, 8 mg q.d., N=3): 0 n (%); Grade ≥3 TRAE Neutropenia ([1]; part 1, 8 mg q.d., N=3): 0 n (%); Grade ≥3 TRAE Thrombocytopenia ([1]; part 1, 8 mg q.d., N=3): 2 (67) n (%); Patients reporting DLTs ([1]; part 1, 4 of 24 DLT-assessable patients): 17%; DLT grade 3 thrombocytopenia, number of patients ([1]; part 1, 6-mg b.i.d. cohort): 1 n; DLT grade 4 thrombocytopenia, number of patients ([1]; part 1, 6-mg b.i.d. cohort): 1 n; DLT ([1]; part 1, Total, N=24): 4 (17) n (%); Grade ≥3 TRAE Fatigue ([1]; part 1, Total, N=28): 2 (7) n (%); Grade ≥3 TRAE Lymphocyte count decreased ([1]; part 1, Total, N=28): 1 (4) n (%); Grade ≥3 TRAE Muscular weakness ([1]; part 1, Total, N=28): 1 (4) n (%); Grade ≥3 TRAE Neutropenia ([1]; part 1, Total, N=28): 1 (4) n (%); Grade ≥3 TRAE Thrombocytopenia ([1]; part 1, Total, N=28): 6 (21) n (%); Maximum tolerated dose (MTD) ([1]; part 1 dose escalation, 0.5 mg q.d. to 6 mg b.i.d.): No MTD was determined; also recorded: MTD was not identified; Dose reduction due to thrombocytopenia, patients ([1]; part 2, 6 mg q.d., 4 patients): 15%; Dose reduction due to anemia, patients ([1]; part 2, 6 mg q.d., 5 patients): 19%; Patients with ≥1 dose reduction due to AEs ([1]; part 2, 6 mg q.d., eight patients): 31%; Anti-proliferative activity [2]: demonstrated anti-proliferative activity
